Laboratory results reported in ChEMBL document CHEMBL5705892, “MK-2206, an allosteric Akt inhibitor, enhances antitumor efficacy by standard chemotherapeutic agents or molecular targeted drugs in vitro and in vivo” (Mol Cancer Ther, 2010).
pIC50: −log10 of the molar value. Active and inactive are the calls of the source. The rule behind the calls is not given here.

Legend:
[1] = biological target: RAC-alpha serine/threonine-protein kinase (Homo sapiens) (UniProt P31749); test: Inhibition of AKT phosphorylation at S473 residue in human HCC70 cells at 10 umol/L measured up to 24 hrs by Western blot analysis; assay type: cell-based; settings: dose 10.0 µmol/L
How it was run: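 HCC70 cells at ~70% confluence were exposed to 10 µmol/L lapatinib, 1 µmol/L MK-2206, or both, for 0, 3, 6, 12 or 24 h. Lysates were prepared in Triton X-100/Tris buffer (pH 7.5) with protease and phosphatase inhibitors. Immunoblots after SDS-PAGE and nitrocellulose transfer were probed for pAkt and pS6.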

[2] = test system: SK-BR-3; test: Antiproliferative activity against human SK-BR-3 cells assessed as reduction in cell proliferation measured after 72 hrs by celltiter-glo assay; assay type: functional, cell-based; settings: SK-BR-3, 72 h
How it was run: (§1)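 Cells in RPMI 1640 with 10% heat-inactivated FBS at 37°C and 5% CO₂ were seeded at 2 to 3 × 10³ per well. […] Growth was read as cellular ATP by CellTiter-Glo.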

[3] = test system: HCC70; test: Induction of apoptosis in human HCC70 cells assessed as increase in caspase-3/7 activity at 10 umol/L measured after 48 hrs by caspase-glo 3/7 assay relative to control; assay type: functional; settings: dose 10 µmol/L
How it was run: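 HCC70 breast cells were treated for 48 h with MK-2206 (0, 0.03, 0.3, 3 µmol/L), with or without lapatinib (0, 1, 3, 5, 10 µmol/L). Caspase-3/7 activity was read by Caspase-Glo 3/7 luminescence and expressed as fold induction over DMSO-treated control. The experiment was run twice.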

[4] = test system: NCI-N87; test: Antiproliferative activity against human NCI-N87 cells assessed as reduction in cell proliferation measured after 72 hrs by celltiter-glo assay; assay type: functional, cell-based; settings: NCI-N87, 72 h; how it was run: as §1
[5] = test system: SK-OV-3; test: Antitumor activity against human SK-OV-3 cells xenografted in CB17/icr SCID mouse assessed as tumor growth inhibition at 100 mg/kg, po administered 5 days per week for 2 weeks and measured twice a week during compound dosing by caliper method; assay type: functional, organism-based
How it was run: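 SK-OV-3 cells were implanted s.c. into female C.B-17/ICR-scid mice, which were randomized at 0.13 cm³, n = 5. Lapatinib (water) was given at 100 mg/kg po on days 0–4 and 7–11. MK-2206 (30% Captisol) was given at 60 or 120 mg/kg po on days 0, 2, 4, 7, 9, 11. Tumor volume by calipers twice weekly.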

[6] = test system: HCC1954; test: Antiproliferative activity against human HCC1954 cells assessed as reduction in cell proliferation measured after 72 hrs by celltiter-glo assay; assay type: functional, cell-based; settings: HCC1954, 72 h; how it was run: as §1
[7] = test system: MDA-MB-468; test: Antiproliferative activity against human MDA-MB-468 cells assessed as reduction in cell proliferation measured after 72 hrs by celltiter-glo assay; assay type: functional, cell-based; settings: MDA-MB-468, 72 h; how it was run: as §1
[8] = test system: SK-OV-3; test: Antiproliferative activity against human SK-OV-3 cells assessed as reduction in cell proliferation measured after 72 hrs by celltiter-glo assay; assay type: functional, cell-based; settings: SK-OV-3, 72 h; how it was run: as §1
[9] = test system: HCC70; test: Antiproliferative activity against human HCC70 cells assessed as reduction in cell proliferation measured after 72 hrs by celltiter-glo assay; assay type: functional, cell-based; settings: HCC70, 72 h; how it was run: as §1
[10] = Toxicity in human PC-3 cells xenografted CD1 nude mouse assessed as body weight loss at 5 mg/kg, iv relative to control; assay type: organism-based; settings: in vivo
How it was run: (§2)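 Male CD1-nude mice with s.c. PC-3 tumours (50% Matrigel/50% PBS, left flank), randomized at mean 0.2 cm³, n=5/group, treated from 25 d post-implant. Body weight monitored versus vehicle-only controls.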

[11] = test system: PC-3; test: Antitumor activity against human PC-3 cells xenografted in CD1 nude mouse assessed as reduction in tumor volume at 5 mg/kg, iv by caliper method; assay type: functional, organism-based
How it was run: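 Male CD1-nude mice received s.c. PC-3 cells and were treated from day 25 after implant, at 0.2 cm³, n = 5. Docetaxel (0.73% ethanol in saline) was given at 5 mg/kg i.v. on day 0. MK-2206 (30% Captisol) was given at 120 mg/kg po on days 1, 3, 5, 8, 10, 12. Caliper volume twice weekly.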

[12] = Toxicity in human PC-3 cells xenografted CD1 nude mouse assessed as body weight loss at 5 mg/kg, iv measured on day 15 relative to control; assay type: organism-based; settings: in vivo, 360 h, time 15 day; how it was run: as §2
[13] = test system: Calu-6; test: Antiproliferative activity against human Calu-6 cells assessed as reduction in cell proliferation measured after 72 hrs by celltiter-glo assay; assay type: functional, cell-based; settings: Calu-6, 72 h; how it was run: as §1
[14] = test system: HCC827; test: Antiproliferative activity against human HCC827 cells assessed as reduction in cell proliferation measured after 72 hrs by celltiter-glo assay; assay type: functional, cell-based; settings: HCC827, 72 h; how it was run: as §1
[15] = Toxicity in human NCI-H292 cells xenografted CD-1 mouse assessed as death at 50 mg/kg, po administered once daily for 5 days per week for 2 weeks and measured during compound dosing; assay type: organism-based; settings: in vivo, 336 h
How it was run: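 NCI-H292 cells in 50% Matrigel/PBS injected s.c. into flank of female CD1-nude mice; dosing began after 2 wk at mean tumour 0.2 cm³, n = 5/group. […] Body weight and signs monitored; treatment ended day 16.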

[16] = test system: NCI-H1299; test: Antiproliferative activity against human NCI-H1299 cells assessed as reduction in cell proliferation measured after 72 hrs by celltiter-glo assay; assay type: functional, cell-based; settings: NCI-H1299, 72 h; how it was run: as §1
[17] = test system: NCI-H358; test: Antiproliferative activity against human NCI-H358 cells assessed as reduction in cell proliferation measured after 72 hrs by celltiter-glo assay; assay type: functional, cell-based; settings: NCI-H358, 72 h; how it was run: as §1
[18] = test system: NCI-H292; test: Induction of apoptosis in human NCI-H292 cells assessed as increase in caspase-3/7 activity up to 20 umol/L measured after 48 hrs by caspase-glo 3/7 assay; assay type: functional, cell-based; settings: dose <= 20.0 µmol/L
How it was run: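 Caspase-3/7 activity was measured by Caspase-Glo 3/7 and expressed as fold over DMSO vehicle control. The experiment was done twice.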

[19] = test system: NCI-H292; test: Antitumor activity against human NCI-H292 cells xenografted in CD-1 mouse assessed as tumor growth suppression at 50 mg/kg, po administered once daily for 5 days per week for 2 weeks and measured twice a week during compound dosing by caliper method; assay type: functional, organism-based
How it was run: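 Female CD1-nude mice carried s.c. NCI-H292 cells in Matrigel/PBS and were randomized at 0.2 cm³, n = 5. […] MK-2206 (30% Captisol) was given 2 h later at 120 mg/kg po on days 0, 2, 4, 7, 9, 11, or at 360 mg/kg on days 0 and 7. Control received vehicle. Caliper volume twice weekly.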

[20] = test system: NCI-H292; test: Antiproliferative activity against human NCI-H292 cells assessed as reduction in cell proliferation measured after 72 hrs by celltiter-glo assay; assay type: functional, cell-based; settings: NCI-H292, 72 h; how it was run: as §1
[21] = test system: A-431; test: Antiproliferative activity against human A-431 cells assessed as reduction in cell proliferation measured after 72 hrs by celltiter-glo assay; assay type: functional, cell-based; settings: A-431, 72 h; how it was run: as §1
[22] = test system: NCI-H23; test: Antiproliferative activity against human NCI-H23 cells assessed as reduction in cell proliferation measured after 72 hrs by celltiter-glo assay; assay type: functional, cell-based; settings: NCI-H23, 72 h; how it was run: as §1
[23] = test system: Mus musculus; test: In vivo inhibition of EGFR in human NCI-H292 cells xenografted mouse assessed as reduction in ERK phosphorylation at T202/Y204 residues at 50 mg/kg, po administered as single dose measured after 14 hrs by Western blot analysis; assay type: functional, organism-based
[24] = test system: Mus musculus; test: In vivo inhibition of EGFR in human NCI-H292 cells xenografted mouse assessed as reduction in AKT phosphorylation at S473 residue at 50 mg/kg, po administered as single dose measured after 14 hrs by Western blot analysis; assay type: functional, organism-based
[25] = biological target: RAC-alpha serine/threonine-protein kinase (Homo sapiens) (UniProt P31749); test: Induction of AKT phosphorylation at S473 residue in human UMC-11 cells at 10 umol/L measured after 4 to 24 hrs by MSD assay; assay type: cell-based; settings: dose 10.0 µmol/L, time 4-24 hrs
[26] = Toxicity in human NCI-H460 cells xenografted CD1 nude mouse assessed as body weight loss at 100 mg/kg, iv administered once a week for 2 weeks measured on day 14 to 16; assay type: organism-based; settings: in vivo, 336 h, time 14-16 day
How it was run: (§3)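 Mice with s.c. NCI-H460 xenografts (50% Matrigel/50% PBS, left flank), randomized at mean 0.2 cm³, n=5/group, treatment started 8 d after implant. Gemcitabine 100 mg/kg i.v. in saline on days 0 and 7; vehicle-only controls. Body weight and physical signs monitored throughout.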

[27] = biological target: RAC-alpha serine/threonine-protein kinase (Homo sapiens) (UniProt P31749); test: Induction of AKT phosphorylation at S473 residue in human NCI-H1703 cells at 0.7 nmol/L measured after 8 hrs by MSD assay; assay type: cell-based; settings: filed as activator
How it was run: (§4)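 Lung cancer cells were seeded at 5 × 10⁴ per well, and carboplatin or gemcitabine was added 24 h after plating. Phospho-Akt induction was then measured.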

[28] = biological target: RAC-alpha serine/threonine-protein kinase (Homo sapiens) (UniProt P31749); test: Induction of AKT phosphorylation at S473 residue in human NCI-H661 cells at 10 nmol/L measured after 8 hrs by MSD assay; assay type: cell-based; settings: filed as activator; how it was run: as §4
[29] = biological target: RAC-alpha serine/threonine-protein kinase (Homo sapiens) (UniProt P31749); test: Induction of AKT phosphorylation at S473 residue in human NCI-H441cells at 5 nmol/L measured after 4 to 24 hrs by MSD assay; assay type: cell-based; settings: NCI-H441, time 4-24 hrs; how it was run: as §4
[30] = biological target: RAC-alpha serine/threonine-protein kinase (Homo sapiens) (UniProt P31749); test: Induction of AKT phosphorylation at S473 residue in human NCI-H1993 cells at 28 nmol/L measured after 8 hrs by MSD assay; assay type: cell-based; settings: filed as activator; how it was run: as §4
[31] = Toxicity in human NCI-H460 cells xenografted CD1 nude mouse assessed as body weight loss at 100 mg/kg, iv administered once a week for 2 weeks measured during compound dosing relative to control; assay type: organism-based; settings: in vivo, 336 h; how it was run: as §3
[32] = biological target: RAC-alpha serine/threonine-protein kinase (Homo sapiens) (UniProt P31749); test: Induction of AKT phosphorylation at S473 residue in human NCI-H460 cells at 5 nmol/L measured after 8 hrs by MSD assay; assay type: cell-based; settings: filed as activator; how it was run: as §4

Sequence of RAC-alpha serine/threonine-protein kinase (Homo sapiens) (P31749 whole entry): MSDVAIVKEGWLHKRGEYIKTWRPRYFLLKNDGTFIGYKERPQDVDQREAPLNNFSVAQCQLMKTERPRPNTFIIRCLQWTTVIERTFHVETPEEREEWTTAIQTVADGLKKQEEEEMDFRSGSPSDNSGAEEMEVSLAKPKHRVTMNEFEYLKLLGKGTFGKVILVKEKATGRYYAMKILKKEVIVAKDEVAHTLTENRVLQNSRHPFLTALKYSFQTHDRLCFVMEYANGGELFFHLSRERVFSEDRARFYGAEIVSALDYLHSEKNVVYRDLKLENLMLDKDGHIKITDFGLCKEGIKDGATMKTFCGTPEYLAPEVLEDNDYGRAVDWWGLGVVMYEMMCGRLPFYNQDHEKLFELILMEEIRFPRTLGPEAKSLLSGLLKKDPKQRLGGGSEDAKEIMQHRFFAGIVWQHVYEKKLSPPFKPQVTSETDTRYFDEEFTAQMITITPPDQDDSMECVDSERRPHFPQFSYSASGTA

CS(=O)(=O)CCNCc1ccc(-c2ccc3ncnc(Nc4ccc(OCc5cccc(F)c5)c(Cl)c4)c3c2)o1 [LAPATINIB]
inhibition [1]: inactive
pIC50 [2]: 7.52
fold change (FC) [3]: ~2
pIC50 [4]: 7.40
TGI [5]: Active
pIC50 [6]: 5.26
pIC50 [7]: 5.35
pIC50 [8]: < 5.00
pIC50 [9]: 5.49

CC(=O)O[C@@]12CO[C@@H]1C[C@H](O)[C@@]1(C)C(=O)[C@H](O)C3=C(C)[C@@H](OC(=O)[C@H](O)[C@@H](NC(=O)OC(C)(C)C)c4ccccc4)C[C@@](O)([C@@H](OC(=O)c4ccccc4)[C@H]21)C3(C)C [DOCETAXEL ANHYDROUS]
Activity [10]: 4%
Activity [11]: Active
Activity [12]: Non-Toxic

C#Cc1cccc(Nc2ncnc3cc(OCCOC)c(OCCOC)cc23)c1 [ERLOTINIB]
pIC50 [13]: 4.45
pIC50 [14]: 7.70
Activity [15]: Non-Toxic
pIC50 [16]: 4.68
pIC50 [17]: 5.36
Activity [18]: inactive
Activity [19]: Active
pIC50 [20]: 6.30
pIC50 [21]: 5.72
pIC50 [22]: 4.97
inhibition [23]: Active
inhibition [24]: inactive

Nc1ccn([C@@H]2O[C@H](CO)[C@@H](O)C2(F)F)c(=O)n1 [GEMCITABINE]
Activity [25]: inactive
Activity [26]: Non-Toxic
Activity [27]: Active
Activity [28]: Active
Activity [29]: inactive
Activity [30]: Active
Activity [31]: 7%
Activity [32]: Active
